For 2 compounds, Activity results are on record in ChEMBL document CHEMBL1154183, “Structure-based optimization of potent and selective inhibitors of the tyrosine kinase erythropoietin producing human hepatocellular carcinoma receptor B4 (EphB4)” (J Med Chem, 2009).

The target of assay [1] is Mitogen-activated protein kinase 1 (Homo sapiens) (UniProt P28482). The assay is described as follows: Inhibition of ERK2 assessed as remaining enzyme activity at 3 uM relative to DMSO. A digest of the protocol: (§1)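 Dundee kinase panel, radiometric: [γ-33P]ATP (800 cpm/pmol) at 5, 20 or 50 μM, at or below each kinase's ATP Km; 10 mM magnesium acetate; robotic, room temperature, 30 min. Reactions started with MgATP, stopped with orthophosphoric acid, spotted onto P81 filters. Inhibitor tested at a single concentration; mean % activity of duplicates relative to DMSO control.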

In assay [2] the target is Serine/threonine-protein kinase Sgk1 (Homo sapiens) (UniProt O00141). The assay is described as follows: Inhibition of SGK1 assessed as remaining enzyme activity at 3 uM relative to DMSO.
Assay [3] has as its target Rho-associated protein kinase 2 (Homo sapiens) (UniProt O75116). The assay is described as follows: Inhibition of ROCK2 assessed as remaining enzyme activity at 3 uM relative to DMSO.
The target in assay [4] is MAP kinase-interacting serine/threonine-protein kinase 1 (Homo sapiens) (UniProt Q9BUB5). Briefly: Inhibition of MNK1 assessed as remaining enzyme activity at 3 uM relative to DMSO. A digest of the protocol:
(§2)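 Radiometric kinase assay run robotically at room temperature for 30 min. Contained 10 mM magnesium acetate and [γ-33P]ATP (800 cpm/pmol) at 5, 20 or 50 μM, chosen per kinase to be at or below its ATP Km. Reactions were started with MgATP, stopped with orthophosphoric acid and spotted onto P81 filters. Result is mean % activity of duplicates at one inhibitor concentration versus DMSO control.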

In assay [5] the target is Calcium/calmodulin-dependent protein kinase kinase 2 (Homo sapiens) (UniProt Q96RR4). Briefly: Inhibition of CAMKKbeta assessed as remaining enzyme activity at 3 uM relative to DMSO. A digest of the protocol: as §1
Chain of Calcium/calmodulin-dependent protein kinase kinase 2 (Homo sapiens) (Q96RR4 whole entry, looked up): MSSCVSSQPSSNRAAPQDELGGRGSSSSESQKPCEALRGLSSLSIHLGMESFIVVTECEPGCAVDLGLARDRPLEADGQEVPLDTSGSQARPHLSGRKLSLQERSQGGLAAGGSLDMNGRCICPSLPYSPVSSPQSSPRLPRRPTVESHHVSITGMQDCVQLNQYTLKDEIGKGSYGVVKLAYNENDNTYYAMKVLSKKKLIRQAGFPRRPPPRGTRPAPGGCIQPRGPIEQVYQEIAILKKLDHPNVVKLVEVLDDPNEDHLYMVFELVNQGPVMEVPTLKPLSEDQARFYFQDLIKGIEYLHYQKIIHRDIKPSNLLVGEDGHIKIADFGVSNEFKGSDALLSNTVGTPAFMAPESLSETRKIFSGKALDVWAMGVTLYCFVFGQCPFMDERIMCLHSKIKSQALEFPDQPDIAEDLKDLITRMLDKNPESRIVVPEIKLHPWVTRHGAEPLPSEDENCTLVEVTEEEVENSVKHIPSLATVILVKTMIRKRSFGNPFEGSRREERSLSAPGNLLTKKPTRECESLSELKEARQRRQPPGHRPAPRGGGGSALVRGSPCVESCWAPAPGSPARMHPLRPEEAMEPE
Assay [6] is described as follows: Inhibition of PHK assessed as remaining enzyme activity at 3 uM relative to DMSO. A digest of the protocol: as §2
Assay [7] can be described thus: Inhibition of CK2 assessed as remaining enzyme activity at 3 uM relative to DMSO. A digest of the protocol:
as §1

The target of assay [8] is Serine/threonine-protein kinase 3 (Homo sapiens) (UniProt Q13188). The assay is described as follows: Inhibition of MST2 assessed as remaining enzyme activity at 3 uM relative to DMSO. A digest of the protocol:
as §2

Assay [9] addresses Eukaryotic elongation factor 2 kinase (Homo sapiens) (UniProt O00418). The assay is described as follows: Inhibition of EF2K assessed as remaining enzyme activity at 3 uM relative to DMSO. A digest of the protocol: as §1
Assay [10] deals with Tyrosine-protein kinase Lck (Homo sapiens) (UniProt P06239). The assay is described as follows: Inhibition of Lck assessed as remaining enzyme activity at 3 uM relative to DMSO. A digest of the protocol:
as §2

In assay [11] the target is Tyrosine-protein kinase SYK (Homo sapiens) (UniProt P43405). Briefly: Inhibition of SYK assessed as remaining enzyme activity at 3 uM relative to DMSO.
Assay [12] has as its target Mitogen-activated protein kinase kinase kinase 9 (Homo sapiens) (UniProt P80192). The assay is described as follows: Inhibition of MLK1 assessed as remaining enzyme activity at 3 uM relative to DMSO. A digest of the protocol:
as §2

Assay [13] deals with Misshapen-like kinase 1 (Homo sapiens) (UniProt Q8N4C8). The assay is described as follows: Inhibition of MINK1 assessed as remaining enzyme activity at 3 uM relative to DMSO. A digest of the protocol: as §2
The target of assay [14] is Mitogen-activated protein kinase kinase kinase 11 (Homo sapiens) (UniProt Q16584). Briefly: Inhibition of MLK3 assessed as remaining enzyme activity at 3 uM relative to DMSO. A digest of the protocol: as §2
Assay [15] addresses LIM domain kinase 1 (Homo sapiens) (UniProt P53667). The assay is described as follows: Binding affinity to LIMK1 assessed as percentage of kinase remaining bound to the bead at 1 uM by T7 phage display based binding assay. A digest of the protocol:
(§3)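 Competition binding assay run by a contract lab. Each kinase was expressed as a fusion to T7 phage, full-length for small kinases and catalytic domain for large ones. Phage were mixed with an immobilized known kinase inhibitor on streptavidin magnetic beads and with test compound at a single 1 μM. Kinase/phage still bound to the beads was quantified by qPCR and expressed as % of DMSO control.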

Assay [16] deals with TGF-beta receptor type-1 (Homo sapiens) (UniProt P36897). The assay is described as follows: Binding affinity to TGFBR1 assessed as percentage of kinase remaining bound to the bead at 1 uM by T7 phage display based binding assay. A digest of the protocol:
as §3

Assay [17] concerns the target Mitogen-activated protein kinase kinase kinase 20 (Homo sapiens) (UniProt Q9NYL2). The assay is described as follows: Binding affinity to ZAK assessed as percentage of kinase remaining bound to the bead at 1 uM by T7 phage display based binding assay. A digest of the protocol:
as §3

Assay [18] concerns the target Serine/threonine-protein kinase STK11 (Homo sapiens) (UniProt Q15831). Briefly: Inhibition of LKB1 assessed as remaining enzyme activity at 1 uM relative to DMSO. A digest of the protocol:
as §1

Assay [19] concerns the target Receptor tyrosine-protein kinase erbB-4 (Homo sapiens) (UniProt Q15303). Briefly: Inhibition of HER4 assessed as remaining enzyme activity at 1 uM relative to DMSO. A digest of the protocol:
as §1

The target of assay [20] is ALK tyrosine kinase receptor (Homo sapiens) (UniProt Q9UM73). The assay is described as follows: Binding affinity to ALK assessed as percentage of kinase remaining bound to the bead at 1 uM by T7 phage display based binding assay. A digest of the protocol:
as §3

The target of assay [21] is Vascular endothelial growth factor receptor 3 (Homo sapiens) (UniProt P35916). Briefly: Binding affinity to FLT4 assessed as percentage of kinase remaining bound to the bead at 1 uM by T7 phage display based binding assay. A digest of the protocol:
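Kinases expressed as T7 phage fusions (full-length for small kinases, catalytic domain for large). Phage mixed with an immobilized known kinase inhibitor on streptavidin magnetic beads plus test compound at a single 1 μM concentration. Ligand displacement from the ATP site was read by quantitative PCR as % kinase/phage still bead-bound versus DMSO control. Human kinases.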

Assay [22] concerns the target Cyclin-G-associated kinase (Homo sapiens) (UniProt O14976). Briefly: Binding affinity to GAK assessed as percentage of kinase remaining bound to the bead at 1 uM by T7 phage display based binding assay. A digest of the protocol: as §3
The target of assay [23] is Serine/threonine-protein kinase pim-3 (Homo sapiens) (UniProt Q86V86). Briefly: Inhibition of PIM3 assessed as remaining enzyme activity at 1 uM relative to DMSO. A digest of the protocol:
as §2

The target in assay [24] is Serine/threonine-protein kinase PAK 6 (Homo sapiens) (UniProt Q9NQU5). The assay is described as follows: Inhibition of PAK6 assessed as remaining enzyme activity at 1 uM relative to DMSO. A digest of the protocol:
as §2

For assay [25], the target named is Proto-oncogene tyrosine-protein kinase Src (Homo sapiens) (UniProt P12931). Briefly: Inhibition of Src assessed as remaining enzyme activity at 1 uM relative to DMSO.
Assay [26] has as its target Insulin receptor-related protein (Homo sapiens) (UniProt P14616). Briefly: Inhibition of IRR assessed as remaining enzyme activity at 1 uM relative to DMSO. A digest of the protocol:
as §1

Assay [27] addresses Mitogen-activated protein kinase 13 (Homo sapiens) (UniProt O15264). Briefly: Inhibition of p38delta assessed as remaining enzyme activity at 1 uM relative to DMSO.
Assay [28] has as its target MAP kinase-interacting serine/threonine-protein kinase 2 (Homo sapiens) (UniProt Q9HBH9). Briefly: Inhibition of MNK2 assessed as remaining enzyme activity at 1 uM relative to DMSO. A digest of the protocol:
as §2

For assay [29], the target named is Serine/threonine-protein kinase Chk2 (Homo sapiens) (UniProt O96017). The assay is described as follows: Inhibition of CHK2 assessed as remaining enzyme activity at 1 uM relative to DMSO. A digest of the protocol: as §1
Chain of Serine/threonine-protein kinase Chk2 (Homo sapiens) (O96017 whole entry): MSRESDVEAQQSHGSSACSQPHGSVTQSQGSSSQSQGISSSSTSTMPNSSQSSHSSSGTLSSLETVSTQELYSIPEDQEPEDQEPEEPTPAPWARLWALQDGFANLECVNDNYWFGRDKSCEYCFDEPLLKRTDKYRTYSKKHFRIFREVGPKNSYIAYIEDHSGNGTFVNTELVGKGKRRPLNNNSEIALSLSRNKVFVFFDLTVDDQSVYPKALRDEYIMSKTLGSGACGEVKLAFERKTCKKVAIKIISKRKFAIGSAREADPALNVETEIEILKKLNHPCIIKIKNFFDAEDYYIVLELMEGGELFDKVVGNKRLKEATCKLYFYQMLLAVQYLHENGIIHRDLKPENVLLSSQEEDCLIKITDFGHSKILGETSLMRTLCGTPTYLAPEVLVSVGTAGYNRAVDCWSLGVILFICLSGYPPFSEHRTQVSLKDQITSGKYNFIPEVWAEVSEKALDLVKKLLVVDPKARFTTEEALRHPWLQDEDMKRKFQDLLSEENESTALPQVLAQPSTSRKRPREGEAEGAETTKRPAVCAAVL
The target of assay [30] is Glycogen synthase kinase-3 beta (Homo sapiens) (UniProt P49841). Briefly: Inhibition of GSK3-beta assessed as remaining enzyme activity at 1 uM relative to DMSO. A digest of the protocol: as §1

Chain of MAP kinase-interacting serine/threonine-protein kinase 1 (Homo sapiens) (Q9BUB5 whole entry, looked up): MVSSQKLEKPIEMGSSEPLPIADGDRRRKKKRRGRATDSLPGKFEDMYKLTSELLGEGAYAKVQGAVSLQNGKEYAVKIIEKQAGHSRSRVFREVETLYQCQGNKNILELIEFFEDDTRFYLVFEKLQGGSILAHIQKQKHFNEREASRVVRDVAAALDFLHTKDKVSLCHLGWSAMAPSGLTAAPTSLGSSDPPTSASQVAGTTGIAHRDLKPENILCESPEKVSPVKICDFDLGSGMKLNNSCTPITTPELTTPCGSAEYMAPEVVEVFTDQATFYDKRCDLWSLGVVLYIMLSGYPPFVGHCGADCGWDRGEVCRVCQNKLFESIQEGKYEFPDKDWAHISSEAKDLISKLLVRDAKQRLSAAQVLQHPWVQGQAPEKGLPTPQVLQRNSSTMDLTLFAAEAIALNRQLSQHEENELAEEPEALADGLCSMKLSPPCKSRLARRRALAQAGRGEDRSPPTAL
Chain of Insulin receptor-related protein (Homo sapiens) (P14616 27-742 limits assumed): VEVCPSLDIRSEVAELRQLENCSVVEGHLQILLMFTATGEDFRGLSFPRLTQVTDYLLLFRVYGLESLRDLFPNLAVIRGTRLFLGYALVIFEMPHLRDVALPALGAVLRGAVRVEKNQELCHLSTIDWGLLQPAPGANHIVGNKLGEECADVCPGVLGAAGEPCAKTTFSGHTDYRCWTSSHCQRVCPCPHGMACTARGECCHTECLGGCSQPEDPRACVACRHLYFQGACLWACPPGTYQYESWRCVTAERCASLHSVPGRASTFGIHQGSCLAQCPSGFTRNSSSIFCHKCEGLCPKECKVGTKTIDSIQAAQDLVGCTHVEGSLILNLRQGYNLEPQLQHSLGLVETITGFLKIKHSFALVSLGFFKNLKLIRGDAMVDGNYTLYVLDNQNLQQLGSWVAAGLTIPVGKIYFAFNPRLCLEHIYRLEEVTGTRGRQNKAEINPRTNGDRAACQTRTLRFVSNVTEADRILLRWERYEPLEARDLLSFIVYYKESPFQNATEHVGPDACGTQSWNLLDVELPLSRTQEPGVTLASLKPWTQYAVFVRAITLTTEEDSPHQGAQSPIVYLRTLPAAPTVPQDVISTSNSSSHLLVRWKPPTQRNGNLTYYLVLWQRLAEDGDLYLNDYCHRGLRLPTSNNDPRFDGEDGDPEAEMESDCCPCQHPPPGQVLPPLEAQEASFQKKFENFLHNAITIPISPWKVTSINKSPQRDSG
Chain of Insulin receptor-related protein (Homo sapiens) (P14616 747-1297 limits assumed): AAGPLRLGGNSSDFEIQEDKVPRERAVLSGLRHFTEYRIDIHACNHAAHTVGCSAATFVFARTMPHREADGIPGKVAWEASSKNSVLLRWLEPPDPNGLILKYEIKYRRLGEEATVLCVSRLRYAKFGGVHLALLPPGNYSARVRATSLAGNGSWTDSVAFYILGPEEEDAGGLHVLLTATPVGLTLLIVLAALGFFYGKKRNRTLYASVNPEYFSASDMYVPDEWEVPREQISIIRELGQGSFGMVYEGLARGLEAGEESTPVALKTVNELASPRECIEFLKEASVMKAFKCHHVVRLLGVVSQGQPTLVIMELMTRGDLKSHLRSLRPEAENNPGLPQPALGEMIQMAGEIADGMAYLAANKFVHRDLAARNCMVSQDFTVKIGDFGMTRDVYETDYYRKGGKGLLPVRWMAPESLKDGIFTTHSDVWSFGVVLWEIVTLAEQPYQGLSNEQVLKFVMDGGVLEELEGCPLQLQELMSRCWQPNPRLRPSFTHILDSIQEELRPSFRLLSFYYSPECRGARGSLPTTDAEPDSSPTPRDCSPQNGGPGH
Chain of Eukaryotic elongation factor 2 kinase (Homo sapiens) (O00418 whole entry): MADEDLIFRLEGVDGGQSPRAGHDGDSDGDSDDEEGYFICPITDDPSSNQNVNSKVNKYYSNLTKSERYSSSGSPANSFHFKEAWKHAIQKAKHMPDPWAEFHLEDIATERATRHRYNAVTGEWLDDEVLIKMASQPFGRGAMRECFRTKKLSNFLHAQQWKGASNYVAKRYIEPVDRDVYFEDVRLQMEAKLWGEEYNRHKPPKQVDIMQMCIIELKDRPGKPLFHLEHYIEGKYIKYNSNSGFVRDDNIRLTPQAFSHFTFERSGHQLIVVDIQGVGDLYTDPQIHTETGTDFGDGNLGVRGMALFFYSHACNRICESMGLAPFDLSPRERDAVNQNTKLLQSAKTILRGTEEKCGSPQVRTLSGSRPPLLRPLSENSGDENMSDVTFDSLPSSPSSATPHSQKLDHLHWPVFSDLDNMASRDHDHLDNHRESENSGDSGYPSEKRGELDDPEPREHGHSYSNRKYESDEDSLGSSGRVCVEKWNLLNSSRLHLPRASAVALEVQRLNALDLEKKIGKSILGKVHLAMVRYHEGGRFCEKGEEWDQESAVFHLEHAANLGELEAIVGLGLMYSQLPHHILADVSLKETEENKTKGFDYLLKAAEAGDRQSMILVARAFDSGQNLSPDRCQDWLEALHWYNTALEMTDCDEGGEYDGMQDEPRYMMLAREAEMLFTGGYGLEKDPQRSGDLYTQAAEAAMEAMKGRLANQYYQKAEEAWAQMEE
Chain of LIM domain kinase 1 (Homo sapiens) (P53667 whole entry, looked up, the tested form may be a part): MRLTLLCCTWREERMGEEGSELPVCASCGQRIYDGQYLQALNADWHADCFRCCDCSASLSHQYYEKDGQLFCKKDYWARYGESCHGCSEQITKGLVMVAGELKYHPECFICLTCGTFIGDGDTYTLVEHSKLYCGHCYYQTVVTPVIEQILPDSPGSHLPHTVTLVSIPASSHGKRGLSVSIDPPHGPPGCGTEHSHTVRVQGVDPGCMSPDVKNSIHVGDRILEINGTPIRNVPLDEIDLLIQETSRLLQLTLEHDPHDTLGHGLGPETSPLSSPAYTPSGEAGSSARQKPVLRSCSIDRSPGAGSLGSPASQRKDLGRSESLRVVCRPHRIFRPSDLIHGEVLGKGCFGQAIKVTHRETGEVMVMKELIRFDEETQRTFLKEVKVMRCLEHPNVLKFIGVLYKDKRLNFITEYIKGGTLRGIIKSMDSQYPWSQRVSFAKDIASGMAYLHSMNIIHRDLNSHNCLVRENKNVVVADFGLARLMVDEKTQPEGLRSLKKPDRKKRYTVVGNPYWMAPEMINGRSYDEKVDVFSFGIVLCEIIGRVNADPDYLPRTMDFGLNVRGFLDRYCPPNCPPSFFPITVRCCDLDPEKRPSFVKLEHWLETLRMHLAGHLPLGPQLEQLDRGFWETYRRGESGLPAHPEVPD
Chain of Serine/threonine-protein kinase STK11 (Homo sapiens) (Q15831 whole entry): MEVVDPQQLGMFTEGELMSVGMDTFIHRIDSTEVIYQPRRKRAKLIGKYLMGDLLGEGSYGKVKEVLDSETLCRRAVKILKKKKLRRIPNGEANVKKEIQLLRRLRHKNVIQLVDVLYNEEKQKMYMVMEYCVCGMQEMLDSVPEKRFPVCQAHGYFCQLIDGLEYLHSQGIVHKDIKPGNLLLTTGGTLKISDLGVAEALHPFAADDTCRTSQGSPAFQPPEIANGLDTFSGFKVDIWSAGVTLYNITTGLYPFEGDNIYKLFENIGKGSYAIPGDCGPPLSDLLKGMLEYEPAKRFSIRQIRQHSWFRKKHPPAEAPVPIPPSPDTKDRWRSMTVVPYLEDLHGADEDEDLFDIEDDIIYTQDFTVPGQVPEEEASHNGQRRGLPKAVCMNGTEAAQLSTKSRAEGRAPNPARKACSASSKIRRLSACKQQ

For the compound `COc1ccccc1-n1c(-c2ccccc2C)cn2c3c(=O)[nH]c(=O)n(C)c3nc12`, the Activity in [1] stood at 91%; in assay [2] it was 124%; in assay [3] it was 94%; in [4] it was 93%; in assay [5], 101%; in [6], 92%. Further, the Activity in [7] worked out at 85%; in assay [8], 95%; in assay [9], 93%; in [10], 3%; in [11], 94%; in [12], 85%. The figures for the Activity in assay [13] and in assay [14] were 101% and 136%, respectively.
Regarding `COc1ccccc1-n1c(-c2cc(O)ccc2C)cn2c3c(=O)[nH]c(=O)n(C)c3nc12`, the Activity in assay [15] turned out to be 83%; in assay [16], 3.6%; in assay [17], 15%; in assay [18], 75%; in assay [19] it was 32%; in assay [20], 99%. The Activity was found to be 93% in assay [21]; 49% in [22]; 81% in [23]; 92% in assay [24]; 9% in [25]; 100% in assay [26]. Moreover, the Activity in [27] was found to be 86%; in assay [28], 74%; in [29], 90%; in assay [30] it was 89%.
